From BindingDB's records for doi:10.1021/jm030565g (Glaxosmithkline, 2004)

Columns and labels:
[1] = Effective concentration for lipogenesis induced by retinoid X receptor alpha in C3H10T1/2 clone 8 fibroblast cells
[2] = Effective concentration for retinoic acid receptor alpha induced lipogenesis in C3H10T1/2 clone 8 fibroblast cells
[3] = Effective concentration for lipogenesis induced by retinoid X receptor alpha in C3H10T1/2 clone 8 fibroblast cells; Partial agonist
[4] = Inhibitory concentration for lipogenesis induced by retinoic acid receptor alpha in C3H10T1/2 clone 8 fibroblast cells
[5] = target: T1, Retinoic acid receptor RXR-alpha (Homo sapiens, UniProt P19793); test: Effective concentration for lipogenesis induced by retinoid X receptor alpha in C3H10T1/2 clone 8 fibroblast cells
T1 sequence (P19793 whole entry): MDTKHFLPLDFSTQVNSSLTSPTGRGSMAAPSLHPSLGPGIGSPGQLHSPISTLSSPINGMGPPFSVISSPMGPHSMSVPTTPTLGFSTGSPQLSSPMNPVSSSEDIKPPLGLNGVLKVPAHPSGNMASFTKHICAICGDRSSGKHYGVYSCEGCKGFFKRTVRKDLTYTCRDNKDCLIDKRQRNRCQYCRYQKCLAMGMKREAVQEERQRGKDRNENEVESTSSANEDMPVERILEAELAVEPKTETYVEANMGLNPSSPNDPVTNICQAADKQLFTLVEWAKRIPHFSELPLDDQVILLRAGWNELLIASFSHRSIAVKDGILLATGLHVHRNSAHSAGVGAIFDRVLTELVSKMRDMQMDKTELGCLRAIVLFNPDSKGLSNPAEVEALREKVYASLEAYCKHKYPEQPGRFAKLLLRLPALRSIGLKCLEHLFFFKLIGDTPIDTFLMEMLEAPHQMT
Summary of the method: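 Lipogenesis measured in C3H10T1/2 clone 8 fibroblasts as triglyceride accumulation, used as a surrogate marker of RXR activity.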

| Structure (SMILES) | EC50 [1] | EC50 [2] | other results |
| --- | --- | --- | --- |
| C/C(=C\C(=O)O)c1cc2c(o1)CCCC2c1ccc2c(c1)C(C)(C)CCC2(C)C (stereo unspecified) | 10 nM | – | – |
| CN1Cc2oc(/C=C/C(=O)O)cc2C(c2ccc3c(c2)C(C)(C)CCC3(C)C)C1 (stereo unspecified) | 22 nM | > 10000 nM | – |
| CC1(C)CCC(C)(C)c2cc(C3CCCc4oc(C=C5SC(O)=NC5=O)cc43)ccc21 (stereo unspecified) [5-[1-[4-(5,5,8,8-Tetramethyl-5,6,7,8-tetrahydro-naphthalen-2-yl)-4,5,6,7-tetrahydro-benzofuran-2-yl]-meth-(E)-ylidene]-thiazolidine-2,4-dione] | 5 nM | – | – |
| Cc1cc2c(cc1C1CCCc3oc(/C=C/C(=O)O)cc31)C(C)(C)CCC2(C)C (stereo unspecified) [(E)-3-[4-(3,5,5,8,8-Pentamethyl-5,6,7,8-tetrahydro-naphthalen-2-yl)-4,5,6,7-tetrahydro-benzofuran-2-yl]-acrylic acid] | 3000 nM | – | – |
| COc1cc2c(cc1C1CCCc3oc(/C=C/C(=O)O)cc31)C(C)(C)CCC2(C)C (stereo unspecified) [(E)-3-[4-(3-Methoxy-5,5,8,8-tetramethyl-5,6,7,8-tetrahydro-naphthalen-2-yl)-4,5,6,7-tetrahydro-benzofuran-2-yl]-acrylic acid] | – | – | EC50 [3]: 123 nM |
| CCCOc1cc2c(cc1C1CCCc3oc(/C=C/C(=O)O)cc31)C(C)(C)CCC2(C)C (stereo unspecified) [(E)-3-[4-(5,5,8,8-Tetramethyl-3-propoxy-5,6,7,8-tetrahydro-naphthalen-2-yl)-4,5,6,7-tetrahydro-benzofuran-2-yl]-acrylic acid] | – | – | IC50 [4]: > 1000 nM; EC50 [3]: 40 nM |
| CC1(C)CCC(C)(C)c2cc(C3CCCc4sc(/C=C/C(=O)O)cc43)ccc21 (stereo unspecified) [(E)-3-[4-(5,5,8,8-Tetramethyl-5,6,7,8-tetrahydro-naphthalen-2-yl)-4,5,6,7-tetrahydro-benzo[b]thiophen-2-yl]-acrylic acid] | 72 nM | – | – |
| CC1(C)CCC(C)(C)c2cc(C3CCCc4oc(/C=C/C(=O)O)cc43)ccc21 (stereo unspecified) [(E)-3-[4-(5,5,8,8-Tetramethyl-5,6,7,8-tetrahydro-naphthalen-2-yl)-4,5,6,7-tetrahydro-benzofuran-2-yl]-acrylic acid] | 660 nM | – | EC50 [5]: 4 nM |
| CC1(C)CCC(C)(C)c2cc(C3CCCc4oc(/C=C/C(=O)O)nc43)ccc21 (stereo unspecified) [(E)-3-[4-(5,5,8,8-Tetramethyl-5,6,7,8-tetrahydro-naphthalen-2-yl)-4,5,6,7-tetrahydro-benzooxazol-2-yl]-acrylic acid] | 749 nM | > 10000 nM | – |
| CC1(C)CCC(C)(C)c2cc(Cc3coc(/C=C/C(=O)O)c3)ccc21 [(E)-3-[4-(5,5,8,8-Tetramethyl-5,6,7,8-tetrahydro-naphthalen-2-ylmethyl)-furan-2-yl]-acrylic acid] | – | 57 nM | – |
| Cc1oc(/C=C/C(=O)O)cc1Cc1ccc2c(c1)C(C)(C)CCC2(C)C [(E)-3-[5-Methyl-4-(5,5,8,8-tetramethyl-5,6,7,8-tetrahydro-naphthalen-2-ylmethyl)-furan-2-yl]-acrylic acid] | 1000 nM | > 1000 nM | – |
